In series [1] the target is T1, NADPH oxidase 4 (Homo sapiens, UniProt Q9NPH5).
T1 sequence (Q9NPH5 whole entry): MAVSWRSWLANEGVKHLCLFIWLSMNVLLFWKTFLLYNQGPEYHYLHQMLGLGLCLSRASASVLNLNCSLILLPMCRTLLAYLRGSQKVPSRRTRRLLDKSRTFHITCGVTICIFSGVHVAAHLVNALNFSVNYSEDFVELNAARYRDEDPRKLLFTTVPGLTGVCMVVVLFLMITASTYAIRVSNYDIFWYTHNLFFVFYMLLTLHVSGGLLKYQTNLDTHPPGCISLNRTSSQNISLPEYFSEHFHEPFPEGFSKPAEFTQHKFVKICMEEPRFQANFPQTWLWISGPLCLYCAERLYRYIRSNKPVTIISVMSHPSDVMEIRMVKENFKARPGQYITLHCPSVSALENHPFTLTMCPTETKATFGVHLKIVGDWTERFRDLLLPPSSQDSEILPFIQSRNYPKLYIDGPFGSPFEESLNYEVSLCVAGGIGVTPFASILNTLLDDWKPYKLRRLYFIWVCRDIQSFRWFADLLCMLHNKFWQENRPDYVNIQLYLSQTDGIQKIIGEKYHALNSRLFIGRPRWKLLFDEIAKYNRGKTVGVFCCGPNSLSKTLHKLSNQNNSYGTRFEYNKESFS
Put plainly: Inhibition of full length human NOX4 transfected in COS 22 cells assessed as inhibition of ROS generation by measuring H2O2 production by fluorescence assay. Particulars: read-out: IC50; call rule not given here.

Series [2] addresses T2, NADPH oxidase 5 (Homo sapiens, UniProt Q96PH1).
T2 sequence (Q96PH1 whole entry): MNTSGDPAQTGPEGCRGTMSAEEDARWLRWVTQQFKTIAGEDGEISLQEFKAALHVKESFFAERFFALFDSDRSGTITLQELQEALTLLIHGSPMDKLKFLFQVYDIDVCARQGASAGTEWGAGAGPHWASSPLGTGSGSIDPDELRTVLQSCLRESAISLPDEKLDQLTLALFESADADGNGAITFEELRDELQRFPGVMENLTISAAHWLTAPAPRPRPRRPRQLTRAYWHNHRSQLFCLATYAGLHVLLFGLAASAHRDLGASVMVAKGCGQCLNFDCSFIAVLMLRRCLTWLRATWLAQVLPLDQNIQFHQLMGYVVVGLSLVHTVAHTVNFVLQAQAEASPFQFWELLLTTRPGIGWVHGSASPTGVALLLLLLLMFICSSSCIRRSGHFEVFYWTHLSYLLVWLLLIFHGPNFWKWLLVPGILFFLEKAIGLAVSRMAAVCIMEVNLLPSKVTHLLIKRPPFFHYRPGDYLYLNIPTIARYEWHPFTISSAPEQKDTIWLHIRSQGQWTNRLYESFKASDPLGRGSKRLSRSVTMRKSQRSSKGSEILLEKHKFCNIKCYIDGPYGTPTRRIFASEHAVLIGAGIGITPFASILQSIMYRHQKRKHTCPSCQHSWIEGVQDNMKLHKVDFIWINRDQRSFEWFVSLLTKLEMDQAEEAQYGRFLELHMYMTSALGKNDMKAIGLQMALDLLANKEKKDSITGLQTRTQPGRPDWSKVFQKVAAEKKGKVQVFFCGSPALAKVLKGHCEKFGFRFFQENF
Put plainly: Inhibition of full length human NOX5 transfected in HEK cells assessed as inhibition of ionomycin-stimulated ROS generation by chemiluminescence assay. It counts as cell-based, HEK293. Put shortly: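 HEK-Nox5 cells at 5 × 10⁴ cells/well in OPTIMEM, 10 min at 37 °C in PBS with L-012, then stimulated with 1 µM PMA/0.1 µM ionomycin; luminescence over time; SOD 150 U/mL used to confirm superoxide specificity. IC50 by three-parameter fit, Hill slope 1, top/bottom fixed 100/0.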

Series [3] deals with T3, NADPH oxidase 2 (Homo sapiens, UniProt P04839).
T3 sequence (P04839 whole entry): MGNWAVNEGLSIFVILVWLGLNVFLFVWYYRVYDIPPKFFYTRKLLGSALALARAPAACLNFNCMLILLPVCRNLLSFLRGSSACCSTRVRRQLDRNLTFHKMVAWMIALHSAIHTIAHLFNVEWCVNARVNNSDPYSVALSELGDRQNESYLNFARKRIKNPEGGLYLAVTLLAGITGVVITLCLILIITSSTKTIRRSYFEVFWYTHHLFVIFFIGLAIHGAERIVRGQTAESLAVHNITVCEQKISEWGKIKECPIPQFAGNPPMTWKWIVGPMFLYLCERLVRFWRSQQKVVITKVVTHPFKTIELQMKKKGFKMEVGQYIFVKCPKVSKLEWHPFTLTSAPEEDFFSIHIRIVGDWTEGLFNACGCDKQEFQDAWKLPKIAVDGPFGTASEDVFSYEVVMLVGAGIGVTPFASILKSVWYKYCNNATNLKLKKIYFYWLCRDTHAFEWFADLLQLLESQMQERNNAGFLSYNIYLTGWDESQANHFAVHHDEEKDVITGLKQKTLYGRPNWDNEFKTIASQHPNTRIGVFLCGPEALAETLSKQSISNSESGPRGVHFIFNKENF
Put plainly: Inhibition of full length human NOX2 transfected in COS 22 cells assessed as inhibition of Phorbol 12-myristate 13-acetate-stimulated ROS generation by chemiluminescence assay. It is filed as cell-based. To be noted: read-out: IC50. The gist of the method: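 COS-Nox2 (COS-7 stably expressing human p22phox, Nox2, p47phox, p67phox) plated in OPTIMEM at 2.5 x 10³ cells/well; 10 min at 37 °C in PBS with L-012, then stimulated with 5 µM PMA; luminescence followed over time; superoxide specificity checked with SOD 150 U/mL. IC50 by three-parameter non-linear fit, Hill slope 1, top/bottom fixed 100/0.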

The target of series [4] is Xanthine dehydrogenase/oxidase (Bos taurus, UniProt P80457). Put plainly: Inhibition of bovine milk xanthine oxidase assessed as hypoxanthine-stimulated ROS generation by measuring H2O2 production at 25 to 50 uM by fluorescence assay. To be noted: cattle.
In series [5] the target is T3, NADPH oxidase 2. The series can be described thus: Inhibition of full length human NOX2 transfected in COS 22 cells assessed as inhibition of Phorbol 12-myristate 13-acetate-stimulated ROS generation by measuring H2O2 production by fluorescence assay in presence of superoxide dismutase. To be noted: read-out: IC50. It counts as cell-based. Put shortly:
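Intact COS-Nox2 cells in Hepes pH 7.4 buffer with 0.1 mM Amplex Red, 0.32 U/ml HRP and 150 U/mL SOD, drug 15 min at 37 °C; started with 5 µM PMA; fluorescence monitored 1 h at 37 °C; rate as RFU/min minus unstimulated cells; % of vehicle control.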

Where only a bound is given, the exact number is not on record here.

Xanthine dehydrogenase/oxidase, sequence (P80457 whole entry): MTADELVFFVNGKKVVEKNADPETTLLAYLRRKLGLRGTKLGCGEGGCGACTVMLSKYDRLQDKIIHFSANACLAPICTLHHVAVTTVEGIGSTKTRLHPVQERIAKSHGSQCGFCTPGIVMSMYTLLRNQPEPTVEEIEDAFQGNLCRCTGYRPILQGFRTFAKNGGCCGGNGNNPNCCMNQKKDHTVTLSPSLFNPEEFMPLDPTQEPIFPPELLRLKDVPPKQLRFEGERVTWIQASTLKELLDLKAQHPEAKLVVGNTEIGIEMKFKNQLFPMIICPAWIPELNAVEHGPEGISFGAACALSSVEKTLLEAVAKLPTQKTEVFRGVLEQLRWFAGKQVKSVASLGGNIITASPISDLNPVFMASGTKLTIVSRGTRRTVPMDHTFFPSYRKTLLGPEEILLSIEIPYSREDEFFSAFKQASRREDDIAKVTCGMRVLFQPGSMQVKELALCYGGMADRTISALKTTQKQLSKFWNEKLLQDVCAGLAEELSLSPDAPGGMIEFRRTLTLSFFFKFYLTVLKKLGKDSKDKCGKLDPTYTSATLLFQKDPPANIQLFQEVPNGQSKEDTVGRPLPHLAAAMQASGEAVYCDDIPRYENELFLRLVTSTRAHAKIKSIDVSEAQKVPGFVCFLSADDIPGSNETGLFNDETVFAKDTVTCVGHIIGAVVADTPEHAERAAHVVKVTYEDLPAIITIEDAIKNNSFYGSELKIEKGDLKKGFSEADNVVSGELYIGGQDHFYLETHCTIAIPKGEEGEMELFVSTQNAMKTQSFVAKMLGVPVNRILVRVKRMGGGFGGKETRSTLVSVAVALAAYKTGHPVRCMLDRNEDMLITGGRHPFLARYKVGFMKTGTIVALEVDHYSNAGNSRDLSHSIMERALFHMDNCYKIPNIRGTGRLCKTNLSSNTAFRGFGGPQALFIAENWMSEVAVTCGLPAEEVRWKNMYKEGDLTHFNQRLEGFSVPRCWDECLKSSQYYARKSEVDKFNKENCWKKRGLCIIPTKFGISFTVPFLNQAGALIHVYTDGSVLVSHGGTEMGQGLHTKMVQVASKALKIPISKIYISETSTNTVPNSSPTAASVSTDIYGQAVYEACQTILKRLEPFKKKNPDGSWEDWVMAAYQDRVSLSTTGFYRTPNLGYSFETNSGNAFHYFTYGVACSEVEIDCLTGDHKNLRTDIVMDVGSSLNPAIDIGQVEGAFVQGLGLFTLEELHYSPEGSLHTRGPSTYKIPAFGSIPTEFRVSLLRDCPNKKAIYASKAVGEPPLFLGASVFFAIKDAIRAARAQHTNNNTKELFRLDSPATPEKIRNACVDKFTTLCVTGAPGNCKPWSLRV

One may read the IC50 as the concentration that gives 50% inhibition. Take `C=C(C)C[C@@H]1N[C@H]2CC(C)(C)[C@@H]1c1c(Br)cccc12` (racemic): the IC50 in series [1] was greater than 100 µM; in series [2], 20 µM; in series [3] it was 46 µM; in series [5], 40 µM. Also, the “inhibition (INH)” value in series [4] was “Not Active”.

(Values after ChEMBL document CHEMBL3390837, “Bridged tetrahydroisoquinolines as selective NADPH oxidase 2 (Nox2) inhibitors” (Medchemcomm, 2013).)
